From ChEMBL document CHEMBL1122638, “8-Methoxypsoralen-nucleic acid photoreaction. Effect of methyl substitution on pyrone vs. furan photoaddition” (J Med Chem, 1984)

How the values were obtained:
Assay type in all cases: functional
[1] = Furan monoadduct and diadduct distribution (products resulting from photoaddition with the nucleic acid poly (dA-dT)) after 10 min irradiation at 360 nm
Summary of the method: (§1)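 Alternating poly(dA-dT)·poly(dA-dT), 1 mg (1.5 µmol base pairs) in 1 mL 10 mM Tris pH 7.2, with 0.3 µmol tritiated psoralen added in 95% EtOH. Irradiated 10 min at 10 °C. Polymer ethanol-reprecipitated, then digested sequentially with DNase II (pH 5, 37 °C), phosphodiesterase II (pH 7) and alkaline phosphatase (pH 7.8-8.0). Adducts resolved by reverse-phase HPLC (water-methanol gradient, pH 2.2 phosphate), with A254 and ³H scintillation counting.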

[2] = Pyrone monoadduct distribution (product resulting from photoaddition with the nucleic acid poly (dA-dT)) after 10 min irradiation at 360 nm; summary of the method: as §1
[3] = Total radioactivity after 10 min irradiation at 360 nm; summary of the method: as §1
[4] = Total radioactivity (pyrone monoadduct, furan monoadduct and diadduct resulting from photoaddition with the nucleic acid poly (dA-dT)) after 10 min irradiation at 360 nm; summary of the method: as §1

Work on `COc1c2oc(C)cc2cc2ccc(=O)oc12` yielded a Radioactivity [1] of 73%, a Radioactivity [2] of 17% and a Radioactivity [3] of 90%.
Compound `COc1c2occc2cc2c(C)cc(=O)oc12` has a Radioactivity [1] of 94%, a Radioactivity [2] of 2% and a Radioactivity [3] of 96%.
In the case of `COc1c2oc(C)cc2cc2c(C)cc(=O)oc12`, the Radioactivity [1] is reported as 94%, the Radioactivity [2] is reported as 2% and the Radioactivity [3] is reported as 96%.
`COc1c2occc2cc2ccc(=O)oc12` gave a Radioactivity [1] of 75%, a Radioactivity [2] of 19% and a Radioactivity [4] of 94%.
